Test results reported in ChEMBL document CHEMBL4118269 (J Med Chem, 2018).

tested on: not listed separately; assay: in vitro; conditions: human, liver microsomes

Compound | CLhep predicted at 0.75 h, 1 µM
O=C(N[C@@H](Cn1ccnc1)c1ccc(Cl)cc1Cl)c1ccc(-c2nnc(-c3cccc(-c4ccccn4)c3)o2)cc1 | 8.06 mL/min/kg
CS(=O)(=O)c1ccc(-c2nnc(-c3ccc(C(=O)N[C@@H](Cn4ccnc4)c4ccc(Cl)cc4Cl)cc3)o2)cc1Cl | 6.45 mL/min/kg
O=C(N[C@@H](Cn1ccnc1)c1ccc(Cl)cc1Cl)c1ccc(-c2nnc(-c3ccc(-c4ccccn4)cc3)o2)cc1 | 7.15 mL/min/kg
O=C(N[C@@H](Cn1ccnc1)c1ccc(Cl)cc1Cl)c1ccc(-c2nnc(-c3ccc(Cl)c(Cl)c3)o2)cc1 | 7.39 mL/min/kg
O=C(N[C@@H](Cn1ccnc1)c1ccc(Cl)cc1Cl)c1ccc(-c2nnc(-c3ccc(-c4ccccn4)cc3F)o2)cc1 | 8.75 mL/min/kg

tested on: not listed separately; assay: in vitro; conditions: Sprague-Dawley, rat, liver microsomes

Compound | CLint scaled at 0.75 h, 1 µM
O=C(N[C@@H](Cn1ccnc1)c1ccc(Cl)cc1Cl)c1ccc(-c2nnc(-c3cccc(-c4ccccn4)c3)o2)cc1 | 68 mL/min/kg
CS(=O)(=O)c1ccc(-c2nnc(-c3ccc(C(=O)N[C@@H](Cn4ccnc4)c4ccc(Cl)cc4Cl)cc3)o2)cc1Cl | 104 mL/min/kg
O=C(N[C@@H](Cn1ccnc1)c1ccc(Cl)cc1Cl)c1ccc(-c2nnc(-c3ccc(-c4ccccn4)cc3)o2)cc1 | 94 mL/min/kg
O=C(N[C@@H](Cn1ccnc1)c1ccc(Cl)cc1Cl)c1ccc(-c2nnc(-c3ccc(Cl)c(Cl)c3)o2)cc1 | 70 mL/min/kg
O=C(N[C@@H](Cn1ccnc1)c1ccc(Cl)cc1Cl)c1ccc(-c2nnc(-c3ccc(-c4ccccn4)cc3F)o2)cc1 | 51.6 mL/min/kg

tested on: not listed separately; assay: in vitro; conditions: CD-1, mouse, liver microsomes

Compound | CLhep predicted at 0.75 h, 1 µM
O=C(N[C@@H](Cn1ccnc1)c1ccc(Cl)cc1Cl)c1ccc(-c2nnc(-c3cccc(-c4ccccn4)c3)o2)cc1 | 56 mL/min/kg
CS(=O)(=O)c1ccc(-c2nnc(-c3ccc(C(=O)N[C@@H](Cn4ccnc4)c4ccc(Cl)cc4Cl)cc3)o2)cc1Cl | 34.5 mL/min/kg
O=C(N[C@@H](Cn1ccnc1)c1ccc(Cl)cc1Cl)c1ccc(-c2nnc(-c3ccc(-c4ccccn4)cc3)o2)cc1 | 46 mL/min/kg
O=C(N[C@@H](Cn1ccnc1)c1ccc(Cl)cc1Cl)c1ccc(-c2nnc(-c3ccc(Cl)c(Cl)c3)o2)cc1 | 49 mL/min/kg
O=C(N[C@@H](Cn1ccnc1)c1ccc(Cl)cc1Cl)c1ccc(-c2nnc(-c3ccc(-c4ccccn4)cc3F)o2)cc1 | 26 mL/min/kg

target: Lanosterol 14-alpha demethylase (Aspergillus) (UniProt B8NUK6+Q9P8R0+G4WW85); assay: Inhibition of Aspergillus fumigatus CYP51 assessed as reduction in [3-3H]eburicol 14alpha-demethylation at 0.75 uM preincubated for 60 secs followed by NADPH addition measured after 60 mins by RP-HPLC analysis relative to control; conditions: not given
Procedure, shortened: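 E. coli-expressed, purified CYP51 (0.5 μM) with rat NADPH-P450 reductase (1.0 μM), 100 μM dilauroylphosphatidylcholine, isocitrate dehydrogenase/isocitrate NADPH regeneration, in 50 mM K phosphate pH 7.2 with 10% glycerol and 0.1% Triton X-100. [3-3H]eburicol 25 μM final, inhibitor 0.75 μM final (1.5:1:50 inhibitor:enzyme:substrate), 37 °C. Started with 100 μM NADPH, 60 min, EtOAc extraction, radio-HPLC. Percent inhibition, triplicate, mean ± SD.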

Compound | inhibition
O=C(N[C@@H](Cn1ccnc1)c1ccc(Cl)cc1Cl)c1ccc(-c2nnc(-c3cccc(-c4ccccn4)c3)o2)cc1 | 34%
CS(=O)(=O)c1ccc(-c2nnc(-c3ccc(C(=O)N[C@@H](Cn4ccnc4)c4ccc(Cl)cc4Cl)cc3)o2)cc1Cl | 32%
O=C(N[C@@H](Cn1ccnc1)c1ccc(Cl)cc1Cl)c1ccc(-c2nnc(-c3ccc(-c4ccccn4)cc3)o2)cc1 | 23%
O=C(N[C@@H](Cn1ccnc1)c1ccc(Cl)cc1Cl)c1ccc(-c2nnc(-c3ccc(Cl)c(Cl)c3)o2)cc1 | 55%
O=C(N[C@@H](Cn1ccnc1)c1ccc(Cl)cc1Cl)c1ccc(-c2nnc(-c3ccc(-c4ccccn4)cc3F)o2)cc1 | 26%

tested on: not listed separately; assay: in vitro; conditions: human, liver microsomes; remark: another data set of the same source

Compound | CLint scaled at 0.75 h, 1 µM
O=C(N[C@@H](Cn1ccnc1)c1ccc(Cl)cc1Cl)c1ccc(-c2nnc(-c3cccc(-c4ccccn4)c3)o2)cc1 | 13.1 mL/min/kg
CS(=O)(=O)c1ccc(-c2nnc(-c3ccc(C(=O)N[C@@H](Cn4ccnc4)c4ccc(Cl)cc4Cl)cc3)o2)cc1Cl | 9.31 mL/min/kg
O=C(N[C@@H](Cn1ccnc1)c1ccc(Cl)cc1Cl)c1ccc(-c2nnc(-c3ccc(-c4ccccn4)cc3)o2)cc1 | 10.8 mL/min/kg
O=C(N[C@@H](Cn1ccnc1)c1ccc(Cl)cc1Cl)c1ccc(-c2nnc(-c3ccc(Cl)c(Cl)c3)o2)cc1 | 11.4 mL/min/kg
O=C(N[C@@H](Cn1ccnc1)c1ccc(Cl)cc1Cl)c1ccc(-c2nnc(-c3ccc(-c4ccccn4)cc3F)o2)cc1 | 15 mL/min/kg

tested on: not listed separately; assay: Half life in CD-1 mouse liver microsomes at 1 uM preincubated for 5 mins followed by NADPH addition measured up to 45 mins by LC-MS/MS analysis; format: ADME, microsome; conditions: 0.75 h
Procedure, shortened: (§1)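 Pooled liver microsomes (0.5 mg/mL; male CD-1 mouse, male Sprague Dawley rat, or mixed-gender human) with 1 μM compound in 100 mM potassium phosphate pH 7.4, 3 mM MgCl2, 37 °C with shaking. 5 min preincubation, then 1 mM NADPH. Aliquots at 0, 3, 7, 15, 25, 45 min quenched in cold CH3CN with carbamazepine internal standard, then LC/MS/MS. Triplicate; T1/2 = ln2/k from the slope of ln % remaining versus time.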

Compound | t1/2
O=C(N[C@@H](Cn1ccnc1)c1ccc(Cl)cc1Cl)c1ccc(-c2nnc(-c3cccc(-c4ccccn4)c3)o2)cc1 | 36 min
CS(=O)(=O)c1ccc(-c2nnc(-c3ccc(C(=O)N[C@@H](Cn4ccnc4)c4ccc(Cl)cc4Cl)cc3)o2)cc1Cl | 97 min
O=C(N[C@@H](Cn1ccnc1)c1ccc(Cl)cc1Cl)c1ccc(-c2nnc(-c3ccc(-c4ccccn4)cc3)o2)cc1 | 57 min
O=C(N[C@@H](Cn1ccnc1)c1ccc(Cl)cc1Cl)c1ccc(-c2nnc(-c3ccc(Cl)c(Cl)c3)o2)cc1 | 51 min
O=C(N[C@@H](Cn1ccnc1)c1ccc(Cl)cc1Cl)c1ccc(-c2nnc(-c3ccc(-c4ccccn4)cc3F)o2)cc1 | 149 min

tested on: not listed separately; assay: Lipophilicity, log P of the compound; format: physicochemical; conditions: octanol/water

Compound | logP
O=C(N[C@@H](Cn1ccnc1)c1ccc(Cl)cc1Cl)c1ccc(-c2nnc(-c3cccc(-c4ccccn4)c3)o2)cc1 | 5.33
CS(=O)(=O)c1ccc(-c2nnc(-c3ccc(C(=O)N[C@@H](Cn4ccnc4)c4ccc(Cl)cc4Cl)cc3)o2)cc1Cl | 3.83
O=C(N[C@@H](Cn1ccnc1)c1ccc(Cl)cc1Cl)c1ccc(-c2nnc(-c3ccc(-c4ccccn4)cc3)o2)cc1 | 5.33
O=C(N[C@@H](Cn1ccnc1)c1ccc(Cl)cc1Cl)c1ccc(-c2nnc(-c3ccc(Cl)c(Cl)c3)o2)cc1 | 5.68
O=C(N[C@@H](Cn1ccnc1)c1ccc(Cl)cc1Cl)c1ccc(-c2nnc(-c3ccc(-c4ccccn4)cc3F)o2)cc1 | 5.49

tested on: not listed separately; assay: in vitro; conditions: CD-1, mouse, liver microsomes; remark: another data set of the same source

Compound | CLint scaled at 0.75 h, 1 µM
O=C(N[C@@H](Cn1ccnc1)c1ccc(Cl)cc1Cl)c1ccc(-c2nnc(-c3cccc(-c4ccccn4)c3)o2)cc1 | 152 mL/min/kg
CS(=O)(=O)c1ccc(-c2nnc(-c3ccc(C(=O)N[C@@H](Cn4ccnc4)c4ccc(Cl)cc4Cl)cc3)o2)cc1Cl | 56 mL/min/kg
O=C(N[C@@H](Cn1ccnc1)c1ccc(Cl)cc1Cl)c1ccc(-c2nnc(-c3ccc(-c4ccccn4)cc3)o2)cc1 | 95 mL/min/kg
O=C(N[C@@H](Cn1ccnc1)c1ccc(Cl)cc1Cl)c1ccc(-c2nnc(-c3ccc(Cl)c(Cl)c3)o2)cc1 | 107 mL/min/kg
O=C(N[C@@H](Cn1ccnc1)c1ccc(Cl)cc1Cl)c1ccc(-c2nnc(-c3ccc(-c4ccccn4)cc3F)o2)cc1 | 36.5 mL/min/kg

tested on: not listed separately; assay: in vitro; conditions: Sprague-Dawley, rat, liver microsomes; remark: another data set of the same source

Compound | CLhep predicted at 0.75 h, 1 µM
O=C(N[C@@H](Cn1ccnc1)c1ccc(Cl)cc1Cl)c1ccc(-c2nnc(-c3cccc(-c4ccccn4)c3)o2)cc1 | 35 mL/min/kg
CS(=O)(=O)c1ccc(-c2nnc(-c3ccc(C(=O)N[C@@H](Cn4ccnc4)c4ccc(Cl)cc4Cl)cc3)o2)cc1Cl | 42 mL/min/kg
O=C(N[C@@H](Cn1ccnc1)c1ccc(Cl)cc1Cl)c1ccc(-c2nnc(-c3ccc(-c4ccccn4)cc3)o2)cc1 | 40 mL/min/kg
O=C(N[C@@H](Cn1ccnc1)c1ccc(Cl)cc1Cl)c1ccc(-c2nnc(-c3ccc(Cl)c(Cl)c3)o2)cc1 | 35 mL/min/kg
O=C(N[C@@H](Cn1ccnc1)c1ccc(Cl)cc1Cl)c1ccc(-c2nnc(-c3ccc(-c4ccccn4)cc3F)o2)cc1 | 29.7 mL/min/kg

tested on: not listed separately; assay: Half life in human liver microsomes at 1 uM preincubated for 5 mins followed by NADPH addition measured up to 45 mins by LC-MS/MS analysis; format: ADME, microsome; conditions: 0.75 h
Procedure, shortened: as §1

Compound | t1/2
O=C(N[C@@H](Cn1ccnc1)c1ccc(Cl)cc1Cl)c1ccc(-c2nnc(-c3cccc(-c4ccccn4)c3)o2)cc1 | 95 min
CS(=O)(=O)c1ccc(-c2nnc(-c3ccc(C(=O)N[C@@H](Cn4ccnc4)c4ccc(Cl)cc4Cl)cc3)o2)cc1Cl | 134 min
O=C(N[C@@H](Cn1ccnc1)c1ccc(Cl)cc1Cl)c1ccc(-c2nnc(-c3ccc(-c4ccccn4)cc3)o2)cc1 | 115 min
O=C(N[C@@H](Cn1ccnc1)c1ccc(Cl)cc1Cl)c1ccc(-c2nnc(-c3ccc(Cl)c(Cl)c3)o2)cc1 | 110 min
O=C(N[C@@H](Cn1ccnc1)c1ccc(Cl)cc1Cl)c1ccc(-c2nnc(-c3ccc(-c4ccccn4)cc3F)o2)cc1 | 83 min

target: Lanosterol 14-alpha demethylase (Candida albicans (strain SC5314 / ATCC MYA-2876) (Yeast), UniProt P10613); assay: Inhibition of Candida albicans CYP51 assessed as reduction in [3-3H]lanosterol 14alpha-demethylation at 0.75 uM preincubated for 60 secs followed by NADPH addition measured after 60 mins by RP-HPLC analysis relative to control; conditions: 1 h
Sequence (P10613 whole entry): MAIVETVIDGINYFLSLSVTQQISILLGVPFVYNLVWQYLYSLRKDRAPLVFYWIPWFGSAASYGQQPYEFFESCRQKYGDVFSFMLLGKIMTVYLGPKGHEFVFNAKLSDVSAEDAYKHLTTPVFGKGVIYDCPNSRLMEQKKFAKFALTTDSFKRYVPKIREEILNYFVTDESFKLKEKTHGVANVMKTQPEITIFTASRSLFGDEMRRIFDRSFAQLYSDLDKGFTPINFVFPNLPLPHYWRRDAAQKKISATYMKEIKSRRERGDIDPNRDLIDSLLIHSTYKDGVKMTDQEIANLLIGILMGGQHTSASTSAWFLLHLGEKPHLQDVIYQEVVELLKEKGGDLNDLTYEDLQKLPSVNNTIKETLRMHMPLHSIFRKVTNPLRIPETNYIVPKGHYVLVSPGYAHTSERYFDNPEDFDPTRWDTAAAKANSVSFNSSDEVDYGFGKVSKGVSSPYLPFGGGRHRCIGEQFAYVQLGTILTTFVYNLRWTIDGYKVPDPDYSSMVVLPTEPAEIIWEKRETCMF
Procedure, shortened: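 C. albicans CYP51 expressed in E. coli and purified, 0.5 μM, with 1.0 μM rat NADPH-P450 reductase, dilauroylphosphatidylcholine and isocitrate dehydrogenase/isocitrate regeneration in 50 mM potassium phosphate pH 7.2, 10% glycerol, 0.1% Triton X-100. Substrate 25 μM final; inhibitor:enzyme:substrate 1.5:1:50. 37 °C, started with 100 μM NADPH. Sterols extracted with EtOAc, radio-HPLC. Triplicate, mean ± SD.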

Compound | inhibition at 0.75 µM
O=C(N[C@@H](Cn1ccnc1)c1ccc(Cl)cc1Cl)c1ccc(-c2nnc(-c3cccc(-c4ccccn4)c3)o2)cc1 | 77%
CS(=O)(=O)c1ccc(-c2nnc(-c3ccc(C(=O)N[C@@H](Cn4ccnc4)c4ccc(Cl)cc4Cl)cc3)o2)cc1Cl | 53%
O=C(N[C@@H](Cn1ccnc1)c1ccc(Cl)cc1Cl)c1ccc(-c2nnc(-c3ccc(-c4ccccn4)cc3)o2)cc1 | 66%
O=C(N[C@@H](Cn1ccnc1)c1ccc(Cl)cc1Cl)c1ccc(-c2nnc(-c3ccc(Cl)c(Cl)c3)o2)cc1 | 92%
O=C(N[C@@H](Cn1ccnc1)c1ccc(Cl)cc1Cl)c1ccc(-c2nnc(-c3ccc(-c4ccccn4)cc3F)o2)cc1 | 61%

tested on: not listed separately; assay: Half life in Sprague-Dawley rat liver microsomes at 1 uM preincubated for 5 mins followed by NADPH addition measured up to 45 mins by LC-MS/MS analysis; format: ADME, microsome; conditions: 0.75 h
Procedure, shortened: as §1

Compound | t1/2
O=C(N[C@@H](Cn1ccnc1)c1ccc(Cl)cc1Cl)c1ccc(-c2nnc(-c3cccc(-c4ccccn4)c3)o2)cc1 | 41 min
CS(=O)(=O)c1ccc(-c2nnc(-c3ccc(C(=O)N[C@@H](Cn4ccnc4)c4ccc(Cl)cc4Cl)cc3)o2)cc1Cl | 27 min
O=C(N[C@@H](Cn1ccnc1)c1ccc(Cl)cc1Cl)c1ccc(-c2nnc(-c3ccc(-c4ccccn4)cc3)o2)cc1 | 30 min
O=C(N[C@@H](Cn1ccnc1)c1ccc(Cl)cc1Cl)c1ccc(-c2nnc(-c3ccc(Cl)c(Cl)c3)o2)cc1 | 40 min
O=C(N[C@@H](Cn1ccnc1)c1ccc(Cl)cc1Cl)c1ccc(-c2nnc(-c3ccc(-c4ccccn4)cc3F)o2)cc1 | 54 min
